From ChEMBL document CHEMBL1125344, “(Pyridylcyanomethyl)piperazines as orally active PAF antagonists” (J Med Chem, 1992) come the findings set out here.

The target in assay [1] is Platelet-activating factor receptor (Rattus norvegicus) (UniProt P46002). Description: In vivo dose administered intravenously to inhibit PAF-induced hypotension (PAF-Antagonistic activity) in normotensive rats by 56%. It is filed as functional, organism-based. A digest of the protocol: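 Male Sprague-Dawley rats, 180-220 g, anesthetized with sodium pentobarbital ip; blood pressure recorded from left carotid artery. Compound given iv in saline (1 mL/kg) via femoral vein 3 min before PAF 0.5 μg/kg iv; initial dose 5 mg/kg. Percentage inhibition of PAF-induced hypotension calculated versus vehicle-treated controls.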
Sequence of Platelet-activating factor receptor (Rattus norvegicus) (P46002 whole entry): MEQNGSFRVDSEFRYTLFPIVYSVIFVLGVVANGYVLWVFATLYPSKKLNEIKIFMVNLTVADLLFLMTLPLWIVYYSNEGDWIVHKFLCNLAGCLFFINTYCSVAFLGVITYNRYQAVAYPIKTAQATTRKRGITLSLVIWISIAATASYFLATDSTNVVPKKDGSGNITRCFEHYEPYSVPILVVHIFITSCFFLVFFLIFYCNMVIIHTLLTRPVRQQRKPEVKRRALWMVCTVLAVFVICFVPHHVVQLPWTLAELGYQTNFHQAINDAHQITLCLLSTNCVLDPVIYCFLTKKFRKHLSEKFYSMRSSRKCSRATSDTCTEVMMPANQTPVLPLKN

Assay [2] concerns the target Platelet-activating factor receptor (Mus musculus) (UniProt Q62035). In words: Oral dose required to inhibit PAF-induced mortality (PAF-Antagonistic activity)in mice by 50%. The following applies: Mus sp. Type of assay: functional. Put shortly: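 Male Swiss mice, 22-26 g, in groups of 10. Compound or saline given po (20 mL/kg) 60 min before C18-PAF 100 µg/kg plus propranolol 1 mg/kg by tail vein. ID50 from percent inhibition of mortality versus controls.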

Assay [3] addresses Platelet-activating factor receptor (Rattus norvegicus) (UniProt P46002). In words: Dose required to inhibit PAF-induced hypotension (PAF-Antagonistic activity) in normotensive rats by 50%. Type of assay: functional. A digest of the protocol:
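Male Sprague-Dawley rats, 180-220 g, anesthetized with sodium pentobarbital ip. Carotid blood pressure recorded. Compound given iv in saline (1 mL/kg) via femoral vein 3 min before PAF 0.5 µg/kg iv; vehicle controls. ID50 by linear regression of one curve of at least four doses, each the mean % inhibition from two or more experiments.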

Assay [4] shares this target. In words: In vivo dose administered intravenously to inhibit PAF-induced hypotension (PAF-Antagonistic activity) in normotensive rats by 59%. Type of assay: functional, organism-based.
Assay [5] shares this target. In words: In vivo dose administered intravenously to inhibit PAF-induced hypotension (PAF-Antagonistic activity) in normotensive rats by 57%. Type of assay: functional, organism-based.
Assay [6] shares this target. Description: In vivo dose administered intravenously to inhibit PAF-induced hypotension (PAF-Antagonistic activity) in normotensive rats by 55%. Type of assay: functional, organism-based.

Sequence of Platelet-activating factor receptor (Mus musculus) (Q62035 whole entry): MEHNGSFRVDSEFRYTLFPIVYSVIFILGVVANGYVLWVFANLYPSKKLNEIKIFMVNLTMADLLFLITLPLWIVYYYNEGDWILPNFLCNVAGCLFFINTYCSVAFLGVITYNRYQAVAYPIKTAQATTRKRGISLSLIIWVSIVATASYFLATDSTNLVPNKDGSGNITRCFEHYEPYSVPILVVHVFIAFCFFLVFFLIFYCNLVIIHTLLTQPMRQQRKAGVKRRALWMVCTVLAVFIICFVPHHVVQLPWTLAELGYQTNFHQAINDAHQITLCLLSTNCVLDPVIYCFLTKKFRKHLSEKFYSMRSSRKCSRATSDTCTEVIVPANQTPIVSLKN

`N#CC(c1cccnc1)N1CCN(C(=O)Cc2ccc3ccccc3c2)CC1` (stereo not given): the ID50 in assay [1] turned out to be 5 mg/kg.

With `N#CC(c1cccnc1)N1CCN(C(=O)CNC(c2ccccc2)c2ccccc2)CC1` (stereo not given), the ID50 came to 5.9 mg/kg in assay [2] and 0.023 mg/kg in assay [3].

In the case of `N#CC(c1cccnc1)N1CCN(C(=O)CN(Cc2ccccc2)Cc2ccccc2)CC1` (stereo not given), the ID50 is > 10 mg/kg in assay [2] and 1.7 mg/kg in assay [3].

For the compound `CC(C(=O)N1CCN(C(C#N)c2cccnc2)CC1)c1ccccc1` (stereo not given), the figures for the ID50 in assay [2] and in assay [3] were > 50 mg/kg and 0.26 mg/kg, respectively.

Consider `N#CC(c1cccnc1)N1CCN(C(=S)C(c2ccccc2)c2ccccc2)CC1` (stereo not given), for which the ID50 was > 50 mg/kg in assay [2] and 0.45 mg/kg in assay [3].

`CCCCCCCC(=O)N1CCN(C(C#N)c2cccnc2)CC1` (stereo not given): the ID50 was determined as 100 mg/kg in assay [2] and 1.2 mg/kg in assay [3].

In the case of `COc1cc(C(=O)N2CCN(C(=O)c3cc(OC)c(OC)c(OC)c3)CC2)cc(OC)c1OC`, the ID50 was > 100 mg/kg in assay [2] and 4.7 mg/kg in assay [3].

For `N#CC(c1cccnc1)N1CCN(C(=O)CNCCCc2ccccc2)CC1` (stereo not given), the ID50 in assay [2] was determined as 50 mg/kg; in assay [3], 1.3 mg/kg.

As for `N#CC(c1ccncc1)N1CCN(C(=O)CNC(=O)C(c2ccccc2)c2ccccc2)CC1` (stereo not given), the ID50 in assay [2] was > 20 mg/kg; in assay [3], 0.47 mg/kg.

Consider `N#CC(c1cccnc1)N1CCN(C(=O)/C(=C/c2ccccc2)c2ccccc2)CC1` (stereo not given), for which the ID50 in assay [2] is > 20 mg/kg; in assay [3], 0.17 mg/kg.

Take `N#CC(c1cccnc1)N1CCN(C(=O)C(c2ccccc2)c2ccccc2)CC1` (stereo not given): the figures for the ID50 in assay [2] and in assay [3] were 12 mg/kg and 0.11 mg/kg, respectively.

Turning to `CC(c1ccccc1)N(C)CC(=O)N1CCN(C(C#N)c2cccnc2)CC1` (stereo not given), the values for the ID50 in assay [2] and in assay [3] were > 50 mg/kg and 0.77 mg/kg, respectively.

In the case of `CCCCC(=O)N1CCN(C(C#N)c2cccnc2)CC1` (stereo not given), the ID50 in assay [2] was > 50 mg/kg; in assay [3], 4.3 mg/kg.

For `N#CC(c1cccnc1)N1CCN(C(=O)CNCc2ccccc2)CC1` (stereo not given), the ID50 in assay [2] turned out to be 50 mg/kg; in assay [3] it was 0.8 mg/kg.

In the case of `N#CC1(Nc2cccnc2)CCN(C(=O)CNC(c2ccccc2)c2ccccc2)CC1`, the ID50 is 15 mg/kg in assay [2] and 0.096 mg/kg in assay [3].

As to `N#CC(c1cccnc1)C1CCN(C(=O)CNC(c2ccccc2)c2ccccc2)CC1` (stereo not given), the values for the ID50 in assay [2] and in assay [3] were 2.6 mg/kg and 0.03 mg/kg, respectively.

On to `N#CC(c1cccnc1)N1CCN(C(=O)Cc2cccc3ccccc23)CC1` (stereo not given), for which the ID50 in assay [2] is > 50 mg/kg; in assay [3] it was 1.3 mg/kg.

As for `N#CC(c1cccnc1)N1CCN(C(=O)OCC(c2ccccc2)c2ccccc2)CC1` (stereo not given), the ID50 in assay [2] is > 30 mg/kg; in assay [3], 0.078 mg/kg.

With `N#CC(=C1CCN(C(=O)CC(c2ccccc2)c2ccccc2)CC1)c1cccnc1`, the ID50 amounted to 30 mg/kg in assay [2] and 0.42 mg/kg in assay [3].

As for `COc1cc(C(=O)N2CCN(C(=O)c3cccnc3)CC2)cc(OC)c1OC`, the ID50 is > 100 mg/kg in assay [2] and > 5 mg/kg in assay [3].

For the compound `COc1cc(C(=O)N2CCN(C(=S)c3cccnc3)CC2)cc(OC)c1OC`, the ID50 in assay [2] was 100 mg/kg; in assay [3], > 5 mg/kg.

As for `N#CC(c1cccc(Cl)c1)N1CCN(C(=O)CC(c2ccccc2)c2ccccc2)CC1` (stereo not given), the results for the ID50 in assay [2] and in assay [3] were > 30 mg/kg and > 5 mg/kg, respectively.

For `CC(c1cccnc1)N1CCN(C(=O)C(c2ccccc2)c2ccccc2)CC1` (stereo not given), the ID50 in assay [2] came to 100 mg/kg; in assay [3] it was 3.6 mg/kg.

For `N#CC(c1cccc(C(F)(F)F)c1)N1CCN(C(=O)CC(c2ccccc2)c2ccccc2)CC1` (stereo not given), the ID50 in assay [2] is > 30 mg/kg; in assay [3], > 5 mg/kg.

Turning to `N#CC(c1cccnc1)N1CCN(C(=O)Cc2ccccc2)CC1` (stereo not given), the ID50 in assay [2] is 50 mg/kg; in assay [3], 1.5 mg/kg.

On to `N#CC(c1cccnc1)N1CCN(C(=O)CC(c2ccccc2)c2ccccc2)CC1` (stereo not given), for which the ID50 was 12 mg/kg in assay [2] and 0.013 mg/kg in assay [3].

Take `N#CC(c1cccnc1)N1CCN(C(=O)C(Cc2ccccc2)Cc2ccccc2)CC1` (stereo not given): the ID50 in assay [2] is 100 mg/kg; in assay [3], 0.68 mg/kg.

Regarding `N#CC(c1cccnc1)N1CCN(C(=O)NC(c2ccccc2)c2ccccc2)CC1` (stereo not given), the ID50 in assay [2] was determined as 30 mg/kg; in assay [3] it was 0.29 mg/kg.

In the case of `N#CC(c1cccnc1)N1CCN(CC(=O)NCCC(c2ccccc2)c2ccccc2)CC1` (stereo not given), the ID50 is > 30 mg/kg in assay [2] and 3 mg/kg in assay [3].

Take `Cc1nnc2n1-c1sc(CCC(=O)N3CCOCC3)cc1C(c1ccccc1Cl)=NC2`: the results for the ID50 in assay [2] and in assay [3] were 0.97 mg/kg and 0.17 mg/kg, respectively.

`N#CC(c1cccnc1)N1CCN(C(=O)CCNC(c2ccccc2)c2ccccc2)CC1` (stereo not given): the ID50 in assay [2] was 5.4 mg/kg; in assay [3] it was 0.025 mg/kg.

For the compound `N#Cc1cccc(C(C#N)N2CCN(C(=O)CC(c3ccccc3)c3ccccc3)CC2)c1` (stereo not given), the ID50 in assay [2] is > 30 mg/kg; in assay [3], > 5 mg/kg.

Take `CC(NCC(=O)N1CCN(C(C#N)c2cccnc2)CC1)c1ccccc1` (stereo not given): the ID50 came out at 18 mg/kg in assay [2] and 0.39 mg/kg in assay [3].

Take `N#CC(c1cccnc1)N1CCN(C(=O)CNc2ccccc2)CC1` (stereo not given): the ID50 came to 28 mg/kg in assay [2] and 0.49 mg/kg in assay [3].

On to `CC(C(=O)N1CCN(C(C#N)c2cccnc2)CC1)(c1ccccc1)c1ccccc1` (stereo not given), for which the ID50 in assay [2] was > 30 mg/kg; in assay [3] it was 0.14 mg/kg.

Take `N#CC(c1cccnc1)N1CCN(C(=O)CNCCC(c2ccccc2)c2ccccc2)CC1` (stereo not given): the results for the ID50 in assay [2] and in assay [3] were 14 mg/kg and 0.21 mg/kg, respectively.

Turning to `N#CC(c1ccncc1)N1CCN(CCNC(c2ccccc2)c2ccccc2)CC1` (stereo not given), the values for the ID50 in assay [2] and in assay [4] were 29 mg/kg and 5 mg/kg, respectively.

As to `COc1cc(C(=O)N2CCN(Cc3cccnc3)CC2)cc(OC)c1OC`, the ID50 was > 100 mg/kg in assay [2] and > 5 mg/kg in assay [3].

`N#CC(c1ccncc1)N1CCN(C(=O)CCNC(c2ccccc2)c2ccccc2)CC1` (stereo not given): the ID50 in assay [2] was 3.2 mg/kg; in assay [3], 0.037 mg/kg.

In the case of `CC(C#N)(c1cccnc1)N1CCN(C(=O)C(c2ccccc2)c2ccccc2)CC1` (stereo not given), the values for the ID50 in assay [2] and in assay [3] were > 30 mg/kg and > 5 mg/kg, respectively.

With `N#CC(c1cccnc1)C1CCN(C(=O)C(c2ccccc2)c2ccccc2)CC1` (stereo not given), the ID50 in assay [2] is 14 mg/kg; in assay [3] it was 0.023 mg/kg.

On to `O=C(CC(c1ccccc1)c1ccccc1)N1CCN(Cc2cccnc2)CC1`, for which the ID50 in assay [2] came to 35 mg/kg; in assay [3] it was 0.48 mg/kg.

Take `N#CC(c1cccnc1)N1CCN(C(=O)CCc2ccccc2)CC1` (stereo not given): the ID50 in assay [2] is 44 mg/kg; in assay [3], 1.2 mg/kg.

With `N#CC(c1cccnc1)N1CCN(C(=O)Cc2c[nH]c3ccccc23)CC1` (stereo not given), the ID50 in assay [2] is > 50 mg/kg; in assay [3] it was 3.3 mg/kg.

`N#CC(c1cccnc1)N1CCN(C(=O)CCCc2ccccc2)CC1` (stereo not given): the ID50 turned out to be 50 mg/kg in assay [2] and 5 mg/kg in assay [5].

For the compound `COc1cc(CC(=O)N2CCN(C(C#N)c3cccnc3)CC2)cc(OC)c1OC` (stereo not given), the ID50 in assay [2] is > 50 mg/kg; in assay [3], 2.5 mg/kg.

On to `N#CC(c1cccnc1)N1CCN(C(=O)CNCC(c2ccccc2)c2ccccc2)CC1` (stereo not given), for which the ID50 in assay [2] is > 10 mg/kg; in assay [3] it was 0.36 mg/kg.

`N#CC(c1cncs1)N1CCN(C(=O)CC(c2ccccc2)c2ccccc2)CC1` (stereo not given): the ID50 in assay [2] was found to be 25 mg/kg; in assay [3], 0.75 mg/kg.

For `N#CC(c1cccnc1)N1CCN(C(=O)CN(Cc2ccccc2)c2ccccc2)CC1` (stereo not given), the ID50 in assay [2] was > 30 mg/kg; in assay [3], 0.42 mg/kg.

Regarding `N#CC(c1cccc([N+](=O)[O-])c1)N1CCN(C(=O)CC(c2ccccc2)c2ccccc2)CC1` (stereo not given), the ID50 in assay [2] was > 30 mg/kg; in assay [3], > 5 mg/kg.

In assay [6], `N#CC(c1cccnc1)N1CCN(C(=O)c2ccc3ccccc3c2)CC1` (stereo not given) registered an ID50 of 5 mg/kg.
